Assay [1] is filed under the species Rattus norvegicus. Description: Selectivity ratio of Ki for rat MAOA to Ki for rat MAOB. An outline of the steps:
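Ki(rMAO-A)/Ki(rMAO-B), each from rat brain mitochondrial IC50 by Cheng–Prusoff (5-HT for MAO-A, Km 100 μM; DMAPEA for MAO-B, Km 5 μM; HPLC-electrochemical detection).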

Assay [2] has as its target T1, Amine oxidase [flavin-containing] A (Homo sapiens, UniProt P21397).
T1 sequence (P21397 whole entry): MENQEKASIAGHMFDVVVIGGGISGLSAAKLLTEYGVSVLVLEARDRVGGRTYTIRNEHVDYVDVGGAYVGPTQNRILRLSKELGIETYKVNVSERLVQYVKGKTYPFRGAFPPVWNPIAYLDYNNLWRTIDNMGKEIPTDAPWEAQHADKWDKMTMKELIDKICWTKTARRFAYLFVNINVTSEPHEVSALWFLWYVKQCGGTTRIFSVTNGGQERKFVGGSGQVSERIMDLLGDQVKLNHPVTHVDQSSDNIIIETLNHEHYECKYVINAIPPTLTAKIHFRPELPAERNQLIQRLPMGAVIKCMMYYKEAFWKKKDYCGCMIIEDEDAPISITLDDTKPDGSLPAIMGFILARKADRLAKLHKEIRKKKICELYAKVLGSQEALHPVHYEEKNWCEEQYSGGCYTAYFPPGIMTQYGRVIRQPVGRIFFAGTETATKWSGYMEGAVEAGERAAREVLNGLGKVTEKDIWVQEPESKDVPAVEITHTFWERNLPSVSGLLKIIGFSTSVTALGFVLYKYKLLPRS
Description: Inhibition of human recombinant MAOA by spectrophotometrically. An outline of the steps: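 Purified human recombinant MAO-A; initial oxidation rates read spectrophotometrically at 30 °C in 50 mM potassium phosphate pH 7.4 with 0.05% Triton X-100. Kynuramine 0.1–0.9 mM at six inhibitor concentrations spanning 10-fold; product followed at 314 nm. Ki taken directly from full kinetic analysis; errors from a single kinetic analysis.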

For assay [3], the species on record is Homo sapiens. In words: Selectivity ratio of Ki for human MAOA to Ki for human MAOB.
Assay [4] concerns the target T2, Amine oxidase [flavin-containing] B (Homo sapiens, UniProt P27338).
T2 sequence (P27338 whole entry): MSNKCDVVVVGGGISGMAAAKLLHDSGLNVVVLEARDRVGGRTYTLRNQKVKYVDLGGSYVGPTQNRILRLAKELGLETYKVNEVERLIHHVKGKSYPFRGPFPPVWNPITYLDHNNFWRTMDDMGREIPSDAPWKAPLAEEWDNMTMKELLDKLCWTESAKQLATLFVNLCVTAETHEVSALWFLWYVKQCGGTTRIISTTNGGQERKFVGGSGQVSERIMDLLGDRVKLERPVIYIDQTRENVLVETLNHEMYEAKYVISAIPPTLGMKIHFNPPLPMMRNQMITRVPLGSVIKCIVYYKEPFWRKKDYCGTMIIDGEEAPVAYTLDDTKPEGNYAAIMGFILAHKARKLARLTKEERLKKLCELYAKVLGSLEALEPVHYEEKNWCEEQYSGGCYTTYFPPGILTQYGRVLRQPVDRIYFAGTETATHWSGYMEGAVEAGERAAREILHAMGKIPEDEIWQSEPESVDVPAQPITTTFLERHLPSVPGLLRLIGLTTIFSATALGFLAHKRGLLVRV
Description: Inhibition of human recombinant MAOB by spectrophotometrically. An outline of the steps: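 Purified human recombinant MAO-B; benzylamine substrate in 50 mM Hepes pH 7.5 with 0.5% (w/v) reduced Triton X-100 at 25 °C. Benzaldehyde formation monitored at 250 nm. Ki from full kinetic determinations (initial velocities at varied inhibitor levels; Lineweaver–Burk analysis).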

Assay [5] deals with T3, Amine oxidase [flavin-containing] B (Rattus norvegicus, UniProt P19643).
T3 sequence (P19643 whole entry): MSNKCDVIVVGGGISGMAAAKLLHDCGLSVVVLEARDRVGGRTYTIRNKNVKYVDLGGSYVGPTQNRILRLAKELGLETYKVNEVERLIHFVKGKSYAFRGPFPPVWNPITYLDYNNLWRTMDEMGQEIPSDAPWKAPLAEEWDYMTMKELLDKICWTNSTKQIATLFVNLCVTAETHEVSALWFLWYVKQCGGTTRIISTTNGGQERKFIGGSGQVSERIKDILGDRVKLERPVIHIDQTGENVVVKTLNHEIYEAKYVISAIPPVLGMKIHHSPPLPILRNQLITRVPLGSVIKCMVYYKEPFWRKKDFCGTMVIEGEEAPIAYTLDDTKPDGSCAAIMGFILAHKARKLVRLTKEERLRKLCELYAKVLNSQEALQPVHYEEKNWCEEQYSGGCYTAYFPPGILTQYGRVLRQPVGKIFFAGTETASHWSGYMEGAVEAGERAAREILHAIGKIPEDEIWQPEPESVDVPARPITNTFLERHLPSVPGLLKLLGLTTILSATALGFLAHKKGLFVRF
In words: Inhibition of MAOB in rat brain mitochondrial suspension. It is filed as tissue-based. The method, boiled down:
(§1)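 Rat brain mitochondria; MAO-A substrate 5-HT, MAO-B substrate DMAPEA; metabolites measured by HPLC with electrochemical detection. Percent inhibition relative to enzyme treated alike without inhibitor; IC50 from inhibition vs –log concentration (mean ± SD, at least two independent experiments, each in triplicate). Ki by Cheng–Prusoff with Km 100 μM (5-HT, MAO-A) and 5 μM (DMAPEA, MAO-B).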

The target of assay [6] is T4, Amine oxidase [flavin-containing] A (Rattus norvegicus, UniProt P21396).
T4 sequence (P21396 whole entry): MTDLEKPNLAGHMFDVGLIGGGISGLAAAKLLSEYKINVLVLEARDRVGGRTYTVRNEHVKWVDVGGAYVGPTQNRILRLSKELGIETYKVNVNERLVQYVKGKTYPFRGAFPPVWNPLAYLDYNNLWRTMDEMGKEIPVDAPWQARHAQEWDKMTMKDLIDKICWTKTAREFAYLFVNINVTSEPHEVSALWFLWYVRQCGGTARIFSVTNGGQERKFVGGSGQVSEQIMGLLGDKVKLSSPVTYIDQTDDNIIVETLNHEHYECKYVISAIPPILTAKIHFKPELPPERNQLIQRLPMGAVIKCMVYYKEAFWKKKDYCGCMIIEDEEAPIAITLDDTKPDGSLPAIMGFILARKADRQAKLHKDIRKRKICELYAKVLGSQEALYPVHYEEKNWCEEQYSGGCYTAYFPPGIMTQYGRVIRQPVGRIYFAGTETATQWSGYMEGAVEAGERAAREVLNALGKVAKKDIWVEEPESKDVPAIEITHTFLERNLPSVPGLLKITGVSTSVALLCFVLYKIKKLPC
Description: Inhibition of MAOA in rat brain mitochondrial suspension. In kind it is tissue-based. An outline of the steps: as §1

Data on 13 compounds can be found in ChEMBL document CHEMBL1157540, “2-Arylthiomorpholine derivatives as potent and selective monoamine oxidase B inhibitors” (Bioorg Med Chem, 2010).

Bounds are passed on as bounds.

Consider `O=C1CSC(c2ccc(OCc3ccccc3)cc2)CN1` (racemic), for which the results for the Ratio Ki in assay [1] and in assay [3] were 373 and over 2000, respectively. The inhibition constant (Ki) was over 100 µM in assay [2], 0.048 µM in assay [4], 0.074 µM in assay [5] and 27.5 µM in assay [6].

As to `CCCCOc1ccc(C2CNC(=O)CS2)cc1` (racemic), the results for the Ratio Ki in assay [1] and in assay [3] were 318 and 22, respectively. Further, the inhibitory constant (Ki) in assay [2] was determined as 10 µM; in assay [4], 0.46 µM; in assay [5] it was 0.16 µM; in assay [6], 50.9 µM.

Consider `COc1ccc(C2CNC(=O)CS2)cc1` (racemic), for which the Ratio Ki in assay [1] was 0.68. The inhibitory constant (Ki) in assay [2] was over 100 µM; in assay [4] it was over 100 µM; in assay [5] it was 13.6 µM; in assay [6] it was 9.28 µM.

Turning to `c1ccc(C2CNCCS2)cc1` (racemic), in assay [1], the Ratio Ki is 5. For the same compound, the inhibitory constant (Ki) in assay [2] was over 100 µM; in assay [4], over 100 µM; in assay [5], 2.23 µM; in assay [6], 10.6 µM.

As for `O=C1CSC(c2ccccc2)CN1` (racemic), the Ratio Ki in assay [1] amounted to 1. Besides, the Ki in assay [2] was over 100 µM; in assay [4], over 100 µM; in assay [5], 9.58 µM; in assay [6], 9.19 µM.

As to `COc1ccc(C2CNCCS2)cc1` (racemic), the Ratio Ki in assay [1] was found to be 1.7. The Ki in assay [2] was 16.2 µM; in assay [4], over 100 µM; in assay [5] it was 3.85 µM; in assay [6], 6.39 µM.

In the case of `c1ccc(COc2ccc(C3CNCCS3)cc2)cc1` (racemic), the values for the Ratio Ki in assay [1] and in assay [3] were 146 and over 2600, respectively. Also, the Ki is over 100 µM in assay [2], 0.038 µM in assay [4], 0.13 µM in assay [5] and 19 µM in assay [6].

Consider `CCCOc1ccc(C2CNCCS2)cc1` (racemic), for which the Ratio Ki in assay [1] turned out to be 4; in assay [3], 51. Further, the Ki in assay [2] was found to be 6.62 µM; in assay [4] it was 0.13 µM; in assay [5], 0.98 µM; in assay [6] it was 3.69 µM.

As to `CCOc1ccc(C2CNCCS2)cc1` (racemic), the Ratio Ki in assay [1] came to 1; in assay [3], 5. Moreover, the inhibition constant (Ki) in assay [2] turned out to be 9.6 µM; in assay [4], 2.1 µM; in assay [5] it was 2.17 µM; in assay [6] it was 2.17 µM.

Take `CCCCOc1ccc(C2CNCCS2)cc1` (racemic): the Ratio Ki in assay [1] is 52; in assay [3] it was 37. Moreover, the inhibition constant (Ki) in assay [2] turned out to be 2.5 µM; in assay [4], 0.068 µM; in assay [5], 0.27 µM; in assay [6] it was 14.1 µM.

Consider `CCCOc1ccc(C2CNC(=O)CS2)cc1` (racemic), for which the Ratio Ki is 6 in assay [1] and 16.7 in assay [3]. Also, the Ki in assay [2] is 40 µM; in assay [4], 2.4 µM; in assay [5], 1.49 µM; in assay [6] it was 8.68 µM.

Turning to `CCOc1ccc(C2CNC(=O)CS2)cc1` (racemic), the Ratio Ki in assay [1] is 3.6; in assay [3], 3.5. The Ki in assay [2] was determined as 60 µM; in assay [4] it was 16.9 µM; in assay [5], 3.4 µM; in assay [6], 12.3 µM.

Turning to `C[C@H](N)Cc1ccccc1` [DEXTROAMPHETAMINE], the Ratio Ki in assay [1] was over 0.12; in assay [3], 0.05. For the same compound, the inhibition constant Ki in assay [2] was 14.4 µM; in assay [4] it was 280 µM; in assay [5], over 100 µM; in assay [6], 12.2 µM.
